Activity data for 16 compounds are collected here from ChEMBL document CHEMBL3875155, “New (arylalkyl)azole derivatives showing anticonvulsant effects could have VGSC and/or GABAAR affinity according to molecular modeling studies” (Eur J Med Chem, 2016).

Activity calls are given as the source filed them. No cut-off for these calls is given here.

Data set [1] deals with Mus musculus. The data set is described as follows: Anticonvulsant activity in Swiss albino mouse assessed as protection against maximal electroshock-induced seizures at 30 mg/kg, ip after 0.5 hrs. The format is functional, organism-based. The method in brief:
(§1)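 Compound suspended in PEG 400 and given i.p. at 30, 100 or 300 mg/kg, 0.5 or 4 h before testing. Saline (0.9%) applied to the corneas, then 60 Hz alternating current for 0.2 s through corneal electrodes. A mouse counts as protected if hind limb tonic extension stays under 90°. PEG-only placebo mice serve as negative control. Scored as number protected/number tested.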

In data set [2] the test system is Mus musculus. The data set is described as follows: Anticonvulsant activity in Swiss albino mouse assessed as protection against maximal electroshock-induced seizures at 100 mg/kg, ip after 0.5 hrs. The class given is functional, organism-based. The method in brief: as §1
(The maximal electroshock test induces tonic seizures with an electrical stimulus.)

Data set [3] concerns Mus musculus. The data set is described as follows: Anticonvulsant activity in Swiss albino mouse assessed as protection against maximal electroshock-induced seizures at 300 mg/kg, ip after 0.5 hrs. The class given is functional, organism-based. The gist of the method:
as §1

Data set [4] concerns Mus musculus. The data set is described as follows: Anticonvulsant activity in Swiss albino mouse assessed as protection against maximal electroshock-induced seizures at 30 mg/kg, ip after 4 hrs. The format is functional, organism-based. The method in brief: as §1
Data set [5] has as its system Mus musculus. The data set is described as follows: Anticonvulsant activity in Swiss albino mouse assessed as protection against maximal electroshock-induced seizures at 100 mg/kg, ip after 4 hrs. The class given is functional, organism-based. The gist of the method:
as §1

Data set [6] has as its system Mus musculus. The data set is described as follows: Anticonvulsant activity in Swiss albino mouse assessed as protection against maximal electroshock-induced seizures at 300 mg/kg, ip after 4 hrs. The format is functional, organism-based. The method in brief:
as §1

Data set [7] concerns Mus musculus. The data set is described as follows: Neurotoxicity in Swiss albino mouse at 30 mg/kg, ip after 0.5 hrs by rotarod test. The class given is toxicity, organism-based. The settings on record: in vivo. The method in brief:
(§2)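 Rotarod turning at 6 rpm, run after i.p. dosing of PEG 400 suspension (30, 100 or 300 mg/kg; 0.5 or 4 h). Falling off three times within 1 min marks a mouse as neurotoxic. Placebo (PEG) mice serve as control. Scored as number failing/number tested.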
On the technique in general: Falling from the rotarod earlier than controls is read as motor impairment.

The test system of data set [8] is Mus musculus. The data set is described as follows: Neurotoxicity in Swiss albino mouse at 100 mg/kg, ip after 0.5 hrs by rotarod test. The class given is toxicity, organism-based. The settings on record: in vivo. The gist of the method: as §2
The subject of data set [9] is Mus musculus. The data set is described as follows: Neurotoxicity in Swiss albino mouse at 300 mg/kg, ip after 0.5 hrs by rotarod test. The class given is toxicity, organism-based. As to conditions: in vivo. The gist of the method:
as §2

The subject of data set [10] is Mus musculus. The data set is described as follows: Neurotoxicity in Swiss albino mouse at 30 mg/kg, ip after 4 hrs by rotarod test. The format is toxicity, organism-based. The settings on record: in vivo. The gist of the method: as §2
Data set [11] concerns Mus musculus. The data set is described as follows: Neurotoxicity in Swiss albino mouse at 100 mg/kg, ip after 4 hrs by rotarod test. The class given is toxicity, organism-based. The settings on record: in vivo. The gist of the method:
as §2

The test system of data set [12] is Mus musculus. The data set is described as follows: Neurotoxicity in Swiss albino mouse at 300 mg/kg, ip after 4 hrs by rotarod test. The class given is toxicity, organism-based. The settings on record: in vivo. The method in brief:
as §2

The test system of data set [13] is Mus musculus. The data set is described as follows: Anticonvulsant activity in Swiss albino mouse assessed as protection against subcutaneously injected metrazol induced seizures at 300 mg/kg, ip after 4 hrs. The format is functional, organism-based. The gist of the method: (§3)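 Test compounds were given i.p. as PEG 400 suspensions at 30, 100 or 300 mg/kg, 0.5 or 4 h ahead. Metrazol 85 mg/kg is injected s.c. in the neck midline, and mice are watched for 30 min. A mouse counts as protected if it has no clonic spasm episode (about 3–5 s) of the limbs, jaws or vibrissae. PEG placebo serves as negative control. Scored as number protected/number tested.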

For data set [14], the system named is Mus musculus. The data set is described as follows: Anticonvulsant activity in Swiss albino mouse assessed as protection against subcutaneously injected metrazol induced seizures at 300 mg/kg, ip after 0.5 hrs. The format is functional, organism-based. The gist of the method: as §3
Data set [15] has as its system Mus musculus. The data set is described as follows: Anticonvulsant activity in Swiss albino mouse assessed as protection against subcutaneously injected metrazol induced seizures at 100 mg/kg, ip after 4 hrs. The format is functional, organism-based. The method in brief: as §3
The test system of data set [16] is Mus musculus. The data set is described as follows: Anticonvulsant activity in Swiss albino mouse assessed as protection against subcutaneously injected metrazol induced seizures at 30 mg/kg, ip after 4 hrs. The class given is functional, organism-based. The method in brief: as §3

Consider `O=C1NC(=O)C(c2ccccc2)(c2ccccc2)N1` [PHENYTOIN], for which the outcome with Mus musculus [1], with Mus musculus [2], in the data set with Mus musculus [3], with Mus musculus [4], in the data set on Mus musculus [5] and in the data set on Mus musculus [6] was Active. The Activity entry in the data set on Mus musculus [7] was “Non-Toxic”; with Mus musculus [8] it was “Non-Toxic”; with Mus musculus [9] it was “Toxic”; in the data set with Mus musculus [10] it was “Non-Toxic”; in the data set on Mus musculus [11], “Toxic”; in the data set on Mus musculus [12], “Toxic”.
As for `CCC(C)CC(=O)O/N=C(\Cn1cncn1)c1ccc2ccccc2c1.Cl` (configuration not stated), the outcome in the data set on Mus musculus [2], with Mus musculus [6] and in the data set with Mus musculus [13] was Active. Moreover, the Activity result in the data set with Mus musculus [7], with Mus musculus [8], in the data set with Mus musculus [9], in the data set on Mus musculus [10], with Mus musculus [11] and in the data set on Mus musculus [12] was “Non-Toxic” each time.
Turning to `CC(C)C(=O)O/N=C(\Cn1cncn1)c1ccc2ccccc2c1.Cl`, the result with Mus musculus [6] was Active. The Activity result in the data set with Mus musculus [7], in the data set on Mus musculus [8], in the data set on Mus musculus [9], in the data set with Mus musculus [10], with Mus musculus [11] and in the data set on Mus musculus [12] was “Non-Toxic” in each case.
With `CCCC(C)C(=O)O/N=C(\Cn1cncn1)c1ccc2ccccc2c1.Cl` (configuration not stated), the result in the data set on Mus musculus [3] was Active. Also, the Activity result in the data set on Mus musculus [7], in the data set on Mus musculus [8], in the data set on Mus musculus [9], in the data set with Mus musculus [10], with Mus musculus [11] and in the data set with Mus musculus [12] was “Non-Toxic” in each case.
Regarding `NC(=O)N1c2ccccc2C=Cc2ccccc21` [CARBAMAZEPINE], the outcome in the data set on Mus musculus [1], with Mus musculus [2], with Mus musculus [3], in the data set with Mus musculus [5], in the data set on Mus musculus [6] and in the data set on Mus musculus [14] was Active. Further, the outcome in the data set on Mus musculus [15] and with Mus musculus [13] was Active. For the same compound, the Activity result in the data set on Mus musculus [7] is reported as “Non-Toxic”; in the data set with Mus musculus [8] it was “Non-Toxic”; in the data set with Mus musculus [9] it was “Toxic”; in the data set on Mus musculus [10] it was “Non-Toxic”; with Mus musculus [11], “Non-Toxic”; in the data set with Mus musculus [12], “Non-Toxic”.
As for `CC(C)CCC(=O)O/N=C(\Cn1cncn1)c1ccc2ccccc2c1.Cl`, the result with Mus musculus [2], in the data set on Mus musculus [3] and in the data set on Mus musculus [13] was Active. The Activity entry with Mus musculus [7], with Mus musculus [8], in the data set with Mus musculus [9], in the data set on Mus musculus [10], in the data set with Mus musculus [11] and with Mus musculus [12] was “Non-Toxic” each time.
Take `CC(C)CC(=O)O/N=C(\Cn1cncn1)c1ccc2ccccc2c1.Cl`: the result in the data set with Mus musculus [3], in the data set on Mus musculus [5], in the data set on Mus musculus [14], in the data set on Mus musculus [16], in the data set with Mus musculus [15] and with Mus musculus [13] was Active. Further, the Activity entry with Mus musculus [7], with Mus musculus [8], in the data set on Mus musculus [9], with Mus musculus [10], with Mus musculus [11] and with Mus musculus [12] was “Non-Toxic” in each case.
On to `CCC(C)C(=O)O/N=C(\Cn1cncn1)c1ccc2ccccc2c1` (configuration not stated), for which the outcome in the data set on Mus musculus [2], with Mus musculus [3] and in the data set on Mus musculus [13] was Active. Further, the Activity result with Mus musculus [7], with Mus musculus [8], in the data set on Mus musculus [9], in the data set with Mus musculus [10], in the data set on Mus musculus [11] and with Mus musculus [12] was “Non-Toxic” in each case.
For `CCCC(=O)O/N=C(\Cn1cncn1)c1ccc2ccccc2c1`, the outcome in the data set on Mus musculus [6] was Active. Also, the Activity entry with Mus musculus [7], with Mus musculus [8], in the data set on Mus musculus [9], in the data set with Mus musculus [10], in the data set on Mus musculus [11] and in the data set on Mus musculus [12] was “Non-Toxic” in each case.
On to `CCCC(CCC)C(=O)O/N=C(\Cn1cncn1)c1ccc2ccccc2c1.Cl`, for which the result in the data set with Mus musculus [6] and with Mus musculus [13] was Active. Besides, the Activity result with Mus musculus [7], in the data set with Mus musculus [8], in the data set on Mus musculus [9], in the data set with Mus musculus [10], in the data set with Mus musculus [11] and with Mus musculus [12] was “Non-Toxic” throughout.
Regarding `CCCCC(=O)O/N=C(\Cn1cncn1)c1ccc2ccccc2c1.Cl`, the outcome with Mus musculus [3] was Active. Moreover, the Activity result in the data set on Mus musculus [7], in the data set on Mus musculus [8], in the data set with Mus musculus [9], in the data set on Mus musculus [10], in the data set with Mus musculus [11] and in the data set with Mus musculus [12] was “Non-Toxic” each time.
`O=C(O/N=C(\Cn1cncn1)c1ccc2ccccc2c1)C1CCCCC1`: in the data set with Mus musculus [3], the result was Active. Further, the Activity entry in the data set with Mus musculus [7], with Mus musculus [8], in the data set with Mus musculus [9], in the data set with Mus musculus [10], in the data set with Mus musculus [11] and in the data set on Mus musculus [12] was “Non-Toxic” each time.
Take `O=C(/C=C/c1ccccc1)O/N=C(\Cn1cncn1)c1ccc2ccccc2c1`: the Activity entry in the data set on Mus musculus [7], in the data set with Mus musculus [8], in the data set with Mus musculus [9], in the data set on Mus musculus [10], with Mus musculus [11] and with Mus musculus [12] was “Non-Toxic” in each case.
On to `CC(C)(C)C(=O)O/N=C(\Cn1cncn1)c1ccc2ccccc2c1`, for which the Activity result in the data set on Mus musculus [7], in the data set with Mus musculus [8], in the data set on Mus musculus [9], in the data set with Mus musculus [10], with Mus musculus [11] and in the data set with Mus musculus [12] was “Non-Toxic” throughout.
With `CCC(=O)O/N=C(\Cn1cncn1)c1ccc2ccccc2c1.Cl`, the Activity entry with Mus musculus [7], in the data set with Mus musculus [8], in the data set on Mus musculus [9], in the data set with Mus musculus [10], in the data set with Mus musculus [11] and with Mus musculus [12] was “Non-Toxic” in each case.
Take `Cl.O=C(Cc1ccccc1)O/N=C(\Cn1cncn1)c1ccc2ccccc2c1`: the Activity entry in the data set on Mus musculus [7], with Mus musculus [8], in the data set on Mus musculus [9], in the data set on Mus musculus [10], with Mus musculus [11] and with Mus musculus [12] was “Non-Toxic” each time.
